Here are results for 1 compound from ChEMBL document CHEMBL5712070, “Discovery of a chemical probe for the L3MBTL3 methyllysine reader domain” (Nat Chem Biol, 2013).

Structures are written as SMILES.

The nature of data set [1]: Stability in HEK293T/17 cells assessed as compound degradation after 72 hrs in presence of in cell media. Format: ADME, cell-based. Conditions: human, hek293t/17, 72 h. The gist of the method:
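Compound incubated in cell medium with or without HEK293 cells for 72 hours, then examined for degradation products.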

The next data set deals with TP53-binding protein 1 (Homo sapiens, UniProt Q12888). Description: Binding affinity to 53BP1 (unknown origin) by ITC assay. Background: Isothermal titration calorimetry measures the heat released or taken up as one component is titrated into another.
Data set [2] deals with T1, Lethal(3)malignant brain tumor-like protein 3 (Homo sapiens) (UniProt Q96JM7).
T1 sequence (whole entry): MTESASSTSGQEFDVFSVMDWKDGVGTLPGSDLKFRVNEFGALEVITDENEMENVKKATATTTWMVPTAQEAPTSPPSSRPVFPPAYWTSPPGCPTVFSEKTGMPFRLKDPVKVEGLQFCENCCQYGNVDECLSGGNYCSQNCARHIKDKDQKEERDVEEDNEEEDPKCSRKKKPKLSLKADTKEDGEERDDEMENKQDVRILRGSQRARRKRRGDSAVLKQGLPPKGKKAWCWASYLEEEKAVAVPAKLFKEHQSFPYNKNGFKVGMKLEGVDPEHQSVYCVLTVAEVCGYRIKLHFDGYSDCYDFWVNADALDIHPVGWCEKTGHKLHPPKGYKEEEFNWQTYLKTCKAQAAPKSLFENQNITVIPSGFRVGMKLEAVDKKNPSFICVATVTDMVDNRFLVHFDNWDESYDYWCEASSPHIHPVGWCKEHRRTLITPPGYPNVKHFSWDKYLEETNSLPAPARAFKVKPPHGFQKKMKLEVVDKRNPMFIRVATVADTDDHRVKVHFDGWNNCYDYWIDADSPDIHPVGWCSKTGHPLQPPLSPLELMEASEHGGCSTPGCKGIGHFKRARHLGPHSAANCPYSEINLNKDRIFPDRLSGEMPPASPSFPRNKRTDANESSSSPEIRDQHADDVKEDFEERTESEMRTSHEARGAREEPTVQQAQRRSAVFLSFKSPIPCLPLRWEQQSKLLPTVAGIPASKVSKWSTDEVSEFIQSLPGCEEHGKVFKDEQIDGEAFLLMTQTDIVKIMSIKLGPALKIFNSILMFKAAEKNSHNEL
The note with it: dose 0.1 µM.

For data set [3], the target named is T1, Lethal(3)malignant brain tumor-like protein 3 (Homo sapiens). The note with it: dose 0.05 µM.
Data set [4] has as its target T2, Lethal(3)malignant brain tumor-like protein 3 (Homo sapiens, UniProt Q96JM7).
T2 sequence (Q96JM7 whole entry): T1 sequence (whole entry)
Description: Binding affinity to GFP-3MBT tagged L3MBTL3 (unknown origin) assessed as diffusion coefficient at 0.5 uM (reference value: 0.1272 um2/s).

Data set [5] deals with T2, Lethal(3)malignant brain tumor-like protein 3. Nature of the data set: Binding affinity to GFP-tagged full length L3MBTL3 (unknown origin) assessed as diffusion coefficient at 0.5 uM (reference value: 0.037549815 um2/s).

TP53-binding protein 1, sequence (Q12888 whole entry): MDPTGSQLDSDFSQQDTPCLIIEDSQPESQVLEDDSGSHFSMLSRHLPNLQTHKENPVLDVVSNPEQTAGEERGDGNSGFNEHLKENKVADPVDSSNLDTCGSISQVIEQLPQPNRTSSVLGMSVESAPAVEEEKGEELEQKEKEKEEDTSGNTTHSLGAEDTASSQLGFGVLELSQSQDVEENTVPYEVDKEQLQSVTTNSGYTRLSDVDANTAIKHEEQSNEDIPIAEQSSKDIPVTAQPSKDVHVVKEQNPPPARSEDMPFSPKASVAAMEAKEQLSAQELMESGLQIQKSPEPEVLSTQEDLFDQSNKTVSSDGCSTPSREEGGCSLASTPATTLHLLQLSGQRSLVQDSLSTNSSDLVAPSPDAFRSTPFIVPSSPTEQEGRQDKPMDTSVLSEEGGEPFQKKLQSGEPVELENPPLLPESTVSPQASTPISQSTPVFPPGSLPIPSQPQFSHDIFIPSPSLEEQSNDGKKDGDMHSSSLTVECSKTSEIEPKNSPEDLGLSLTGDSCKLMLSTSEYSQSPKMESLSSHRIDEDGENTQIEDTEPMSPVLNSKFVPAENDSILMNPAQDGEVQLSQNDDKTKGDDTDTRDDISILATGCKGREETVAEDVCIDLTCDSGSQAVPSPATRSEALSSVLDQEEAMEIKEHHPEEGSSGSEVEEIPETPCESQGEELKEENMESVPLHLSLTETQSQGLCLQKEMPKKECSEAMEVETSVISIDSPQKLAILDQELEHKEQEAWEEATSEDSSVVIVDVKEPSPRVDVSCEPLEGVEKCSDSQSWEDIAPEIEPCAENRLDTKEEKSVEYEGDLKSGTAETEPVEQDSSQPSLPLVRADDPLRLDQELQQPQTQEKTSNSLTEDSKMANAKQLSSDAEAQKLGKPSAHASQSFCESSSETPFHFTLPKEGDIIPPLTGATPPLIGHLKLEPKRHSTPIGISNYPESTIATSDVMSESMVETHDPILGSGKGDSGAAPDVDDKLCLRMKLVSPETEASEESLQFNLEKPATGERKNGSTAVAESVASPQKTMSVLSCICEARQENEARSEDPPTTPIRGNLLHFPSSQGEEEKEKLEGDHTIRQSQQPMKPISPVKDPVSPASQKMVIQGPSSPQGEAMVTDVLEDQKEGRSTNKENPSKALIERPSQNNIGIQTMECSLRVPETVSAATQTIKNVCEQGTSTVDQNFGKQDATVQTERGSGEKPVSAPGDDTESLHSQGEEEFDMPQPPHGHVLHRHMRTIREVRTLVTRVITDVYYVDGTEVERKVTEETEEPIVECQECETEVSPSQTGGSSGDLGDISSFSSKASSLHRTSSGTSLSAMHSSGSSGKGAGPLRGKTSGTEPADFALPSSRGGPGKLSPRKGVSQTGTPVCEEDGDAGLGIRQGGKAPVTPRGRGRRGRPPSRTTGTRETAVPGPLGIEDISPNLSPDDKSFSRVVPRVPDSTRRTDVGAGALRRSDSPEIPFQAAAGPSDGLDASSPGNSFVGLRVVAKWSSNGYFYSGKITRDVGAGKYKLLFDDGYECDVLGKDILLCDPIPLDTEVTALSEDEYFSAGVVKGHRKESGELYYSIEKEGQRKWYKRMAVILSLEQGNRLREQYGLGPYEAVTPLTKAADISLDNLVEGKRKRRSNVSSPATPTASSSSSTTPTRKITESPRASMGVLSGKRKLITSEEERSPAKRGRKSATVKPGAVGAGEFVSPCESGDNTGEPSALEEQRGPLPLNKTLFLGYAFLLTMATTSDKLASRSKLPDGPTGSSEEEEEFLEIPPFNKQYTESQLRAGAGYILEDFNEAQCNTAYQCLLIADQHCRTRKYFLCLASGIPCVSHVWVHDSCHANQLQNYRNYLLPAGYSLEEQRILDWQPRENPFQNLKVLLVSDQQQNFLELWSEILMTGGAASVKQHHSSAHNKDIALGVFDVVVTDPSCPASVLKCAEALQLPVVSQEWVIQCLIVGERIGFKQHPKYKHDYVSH

Consider `O=C(c1ccc(C(=O)N2CCC(N3CCCC3)CC2)c(Nc2ccccc2)c1)N1CCC(N2CCCC2)CC1`, for which the Stability result in data set [1] is given as “Stable”. The Kd on TP53-binding protein 1 is > 31 µM. Moreover, the T1/2 in data set [2] worked out at 20.1 s; in data set [3], 6.5 s. Also, the Diffusion coefficient worked out at 0.297 um2/s in data set [4] and 0.05 um2/s in data set [5].

The Kd is the concentration at which binding is half-saturated. Read a low Kd as higher affinity.
